Assay results as given in ChEMBL document CHEMBL1122696, “Synthesis and antiviral/antitumor activities of certain pyrazolo[3,4-d]pyrimidine-4(5H)-selone nucleosides and related compounds” (J Med Chem, 1984).
Activity calls are given as the source filed them. No cut-off for these calls is given here.

How the values were obtained:
Vaccinia virus = assay: In vitro antiviral activity against Vaccinia virus; assay type: functional; details: Orthopoxvirus vaccinia; read-out: ED50 (the source's name)
Human alphaherpesvirus 2 = assay: In vitro antiviral activity against Herpes simplex type 2 virus; assay type: functional; details: read-out: ED50 (the source's name)
P388 [1] = assay: In vitro antitumor activity against P388 leukemia cells; b = Inactive at 10e-4 M; assay type: functional, cell-based; details: Mus musculus
Summary of the method: (§1)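 L1210 and P388 cells kept in RPMI-1640 with 10% heat-inactivated fetal calf serum. Seeded in tubes at 5×10^4 cells/mL and grown 48 h at 37 °C with compound at 4-5 log doses. Growth counted by Coulter counter and expressed as % of untreated control tubes. ID50 is the dose giving 50% growth inhibition.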

Human respirovirus 3 = assay: In vitro antiviral activity against parainfluenza type (para 3) virus; assay type: functional; details: read-out: ED50 (the source's name)
Measles morbillivirus = assay: In vitro antiviral activity against measles virus; assay type: functional; details: read-out: ED50 (the source's name)
[2] = Toxic level of the compound; assay type: ADME
Summary of the method: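 HeLa and Vero cells grown overnight to near confluency, then exposed to compound at 100 or 1000 μg/mL for 24-72 h in quadruplicate wells. Cells trypsinized, serially diluted and replated, then grown 3-5 days drug-free. Crystal violet-stained colonies counted. Survival expressed as relative plating efficiency versus untreated controls.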

L1210 [3] = assay: In vitro antitumor activity against L1210 leukemia cells; b = Inactive at 10e-4 M; assay type: functional, cell-based; details: Mus musculus; summary of the method: as §1
[4] = Toxic level of the compound; None; assay type: ADME
L1210 [5] = assay: In vitro antitumor activity against L1210 leukemia cells; assay type: functional; details: Mus musculus, read-out: ID50 (the source's name)
Summary of the method: (§2)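 L1210 or P388 cells kept in RPMI-1640 with 10% heat-inactivated fetal calf serum, seeded at 5×10^4 cells/mL in tubes. Grown with compound at 4-5 log doses for 48 h at 37 °C. Growth read by Coulter cell count as % of untreated control tubes. ID50 = dose giving 50% growth inhibition.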

P388 [6] = assay: In vitro antitumor activity against P388 leukemia cells; assay type: functional; details: Mus musculus, read-out: ID50 (the source's name); summary of the method: as §2

| Structure (SMILES) | EC50 (Vaccinia virus) [µM] | EC50 (Human alphaherpesvirus 2) [µM] | ID50 (P388 [1]) | EC50 (Human respirovirus 3) [µM] | EC50 (Measles morbillivirus) [µM] | Toxic level [2] [µM] | ID50 (L1210 [3]) | Toxic level [4] | IC50 (L1210 [5]) [µM] | IC50 (P388 [6]) [µM] |
| --- | --- | --- | --- | --- | --- | --- | --- | --- | --- | --- |
| Cc1nc2c(cnn2C2O[C@H](CO)[C@@H](O)[C@H]2O)c(=O)[nH]1 (stereo partly drawn) | 1600 | 50 | Inactive at 10^-4M | > 5000 | 12 | 5000 | Inactive at 10^-4M |  |  |  |
| OC[C@H]1OC(n2ncc3c(S)ncnc32)[C@H](O)[C@@H]1O (stereo partly drawn) |  | 160 | Inactive at 10^-4M | > 5000 | 12 |  | Inactive at 10^-4M | Not Active |  |  |
| OC[C@H]1OC(n2nc(Br)c3c([SeH])ncnc32)[C@H](O)[C@@H]1O (stereo partly drawn) | 5 | 9 |  | > 5000 | 1.3 | 50 |  |  | 2.7 | 2.3 |
| Cc1nc(S)c2cnn(C3O[C@H](CO)[C@@H](O)[C@H]3O)c2n1 (stereo partly drawn) | 1200 | 320 | Inactive at 10^-4M | > 5000 | 0.0014 | 5000 | Inactive at 10^-4M |  |  |  |
| Cc1nc([SeH])c2cnn(C3O[C@H](CO)[C@@H](O)[C@H]3O)c2n1 (stereo partly drawn) | 16 | 5 |  | 13 | 1.3 | 500 |  |  | 3.1 | 3.1 |
| OC[C@H]1OC(n2ncc3c([SeH])ncnc32)[C@H](O)[C@@H]1O (stereo partly drawn) | 9.6 | 5 |  | > 5000 | 1.2 | 160 |  |  | 2.5 | 2.7 |
| Cc1nc(N)c2cnn(C3O[C@H](CO)[C@@H](O)[C@H]3O)c2n1 (stereo partly drawn) | 5000 | 35 | Inactive at 10^-4M | > 5000 | 12 |  | Inactive at 10^-4M | Not Active |  |  |
